Assay results: PubChem BioAssay AID485348 (The Scripps Research Institute Molecular Screening Center, 2010)
The source made the active and inactive calls.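 How the source made its calls: active means inhibition above 25%, the campaign hit cutoff; inactive means the rest.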

target: Nuclear receptor subfamily 5 group A member 2 (Homo sapiens) (UniProt O00482); test: suppression of LRH-1-driven Cyp19-luciferase signal, LRH-1 inverse agonist project, cell-based, luminescence, 3X%INH (AID 485348); conditions: HEK293T LRH-1 Cyp19-luciferase reporter, 20 h, at 5 µM, hits give high values
Sequence (O00482 whole entry, looked up): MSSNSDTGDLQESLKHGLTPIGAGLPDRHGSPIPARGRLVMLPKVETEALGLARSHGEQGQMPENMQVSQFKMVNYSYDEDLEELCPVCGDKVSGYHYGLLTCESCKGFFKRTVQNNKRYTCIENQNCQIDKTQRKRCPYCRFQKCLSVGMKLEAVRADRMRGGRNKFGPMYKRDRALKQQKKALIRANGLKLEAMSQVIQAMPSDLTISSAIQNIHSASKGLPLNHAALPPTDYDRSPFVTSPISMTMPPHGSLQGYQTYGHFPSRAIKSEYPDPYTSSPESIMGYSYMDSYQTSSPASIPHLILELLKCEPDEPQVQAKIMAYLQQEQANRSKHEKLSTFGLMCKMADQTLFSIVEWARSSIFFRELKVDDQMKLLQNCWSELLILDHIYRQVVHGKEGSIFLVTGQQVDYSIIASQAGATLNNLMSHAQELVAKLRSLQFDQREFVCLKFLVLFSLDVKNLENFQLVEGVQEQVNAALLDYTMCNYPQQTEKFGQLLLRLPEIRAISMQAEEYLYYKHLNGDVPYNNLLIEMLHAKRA
Method in brief: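 Assay system – HEK293T with full-length LRH-1 plus Cyp19 luciferase reporter · Times – 20 h compound exposure after 4 h rest · Measured by – luminescence · Benchmarks – DMSO vehicle wells · Repeats – triplicate wells per compound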

SMILES	inhibition
CCn1c(=O)cc(N2CCN(c3cccc(C(F)(F)F)c3)CC2)[nH]c1=O	39.3%
CCn1c(=O)cc(N2CCN(c3cccc(Cl)c3)CC2)[nH]c1=O	45%
C=CCN1CCN(c2cc(=O)n(C3CCCCC3)c(=O)[nH]2)CC1	-30% (inactive)
CC1CCN(c2cc(=O)n(C3CCCCC3)c(=O)[nH]2)CC1	10% (inactive)
CC1CCN(c2cc(=O)n(Cc3ccc(F)cc3)c(=O)[nH]2)CC1	5.7% (inactive)
O=c1cc(N2CCCC2)[nH]c(=O)n1C1CCCCC1	8.7% (inactive)
O=c1cc(N2CCN(c3cccc(C(F)(F)F)c3)CC2)[nH]c(=O)n1-c1ccccc1	17.7% (inactive)
CCn1c(=O)cc(N2CCN(C(=O)c3ccco3)CC2)[nH]c1=O	3.3% (inactive)
O=c1cc(N2CCN(CCN3CCOCC3)CC2)[nH]c(=O)n1C1CCCCC1	13.3% (inactive)
CCN1CCN(c2cc(=O)n(C3CCCCC3)c(=O)[nH]2)CC1	5.3% (inactive)
O=c1cc(N2CCN(c3ccccc3)CC2)[nH]c(=O)n1Cc1ccc(F)cc1	22.7% (inactive)
Cn1c(=O)cc(N2CCN(c3cccc(Cl)c3)CC2)[nH]c1=O	40.7%
CCn1c(=O)cc(N2CCN(c3ccc(F)cc3)CC2)[nH]c1=O	2.3% (inactive)
O=c1cc(N2CCOCC2)[nH]c(=O)n1C1CCCCC1	5.3% (inactive)
O=c1cc(N2CCN(c3cccc(Cl)c3)CC2)[nH]c(=O)[nH]1	0% (inactive)
CCOC(=O)N1CCN(c2cc(=O)n(C3CCCCC3)c(=O)[nH]2)CC1	16% (inactive)
O=c1cc(N2CCC(Cc3ccccc3)CC2)[nH]c(=O)n1C1CCCCC1	2.3% (inactive)

SMILES	inhibition
O=C(c1ccccc1)N1CCN(c2cc(=O)n(C3CCCCC3)c(=O)[nH]2)CC1	0.3% (inactive)
O=C(c1ccco1)N1CCN(c2cc(=O)n(C3CCCCC3)c(=O)[nH]2)CC1	11% (inactive)
O=c1cc(N2CCc3ccccc32)[nH]c(=O)n1C1CCCCC1	14.3% (inactive)
CCn1c(=O)cc(N2CCN(Cc3ccccc3)CC2)[nH]c1=O	9.7% (inactive)
O=c1cc(N2CCCCC2)[nH]c(=O)n1C1CCCCC1	20.3% (inactive)
O=c1cc(N2CCN(C(c3ccccc3)c3ccccc3)CC2)[nH]c(=O)n1C1CCCCC1	4% (inactive)
CC(C)Cn1c(=O)cc(N2CCN(c3cccc(C(F)(F)F)c3)CC2)[nH]c1=O	33.3%
C=CCn1c(=O)cc(N2CCN(c3cccc(C(F)(F)F)c3)CC2)[nH]c1=O	36.7%
Cc1ccc(C)n1CCN1CCN(c2cc(=O)n(C3CCCCC3)c(=O)[nH]2)CC1	32.3%
CCn1c(=O)cc(N2CCN(c3ccccc3)CC2)[nH]c1=O	3.7% (inactive)
O=c1cc(N2CCN(Cc3ccc4c(c3)OCO4)CC2)[nH]c(=O)n1C1CCCCC1	16.7% (inactive)
O=c1cc(N2CCN(C3CCCCC3)CC2)[nH]c(=O)n1C1CCCCC1	35.3%
Cn1c(=O)cc(N2CCN(c3ccc(F)cc3)CC2)[nH]c1=O	14% (inactive)
O=c1cc(N2CCN(c3cccc(C(F)(F)F)c3)CC2)n(Cc2ccccc2)c(=O)n1C1CCCCC1	21.3% (inactive)
O=c1cc(N2CCN(c3cccc(C(F)(F)F)c3)CC2)[nH]c(=O)n1Cc1ccccc1	3% (inactive)
COC(=O)C1CCN(c2cc(=O)n(C3CCCCC3)c(=O)[nH]2)CC1	18% (inactive)

Now from value to compound:

inhibition	SMILES
3.3% (inactive)	O=c1cc(N2CCN(c3cccc(C(F)(F)F)n3)CC2)[nH]c(=O)n1C1CCCCC1
38.3%	Cc1cc(C)cc(N2CCN(c3cc(=O)n(C4CCCCC4)c(=O)[nH]3)CC2)c1
0% (inactive)	O=c1cc(N2CCN(c3ccc(C(F)(F)F)cc3)CC2)[nH]c(=O)n1C1CCCCC1
29.7%	C=CCn1c(N2CCN(c3cccc(C(F)(F)F)c3)CC2)cc(=O)n(C2CCCCC2)c1=O
17% (inactive)	O=c1cc(N2CCN(c3cccc(Br)c3)CC2)[nH]c(=O)n1C1CCCCC1
52.3%	O=c1cc(N2CCN(c3cccc(Cl)c3)CC2)[nH]c(=O)n1C1CCCCC1
34.7%	O=c1cc(N2CCN(c3ccnc4cc(Cl)ccc34)CC2)[nH]c(=O)n1C1CCCCC1
32%	O=c1cc(N2CCN(c3ccccc3)CC2)[nH]c(=O)n1C1CCCCC1
42%	O=c1cc(N2CCN(c3nc(-c4ccccc4)ns3)CC2)[nH]c(=O)n1C1CCCCC1
42%	O=c1cc(N2CCN(c3cccc(Cl)c3Cl)CC2)[nH]c(=O)n1C1CCCCC1
11.3% (inactive)	O=c1cc(N2CCN(c3ncccc3C(F)(F)F)CC2)[nH]c(=O)n1C1CCCCC1
2.7% (inactive)	O=c1cc(N2CCN(c3nccc4occc34)CC2)[nH]c(=O)n1C1CCCCC1
36%	O=c1cc(N2CCN(c3ccccn3)CC2)[nH]c(=O)n1C1CCCCC1
1.3% (inactive)	O=c1cc(N2CCN(c3ccc(F)cc3)CC2)[nH]c(=O)n1C1CCCCC1
17.7% (inactive)	O=c1cc(N2CCN(c3ncccc3Cl)CC2)[nH]c(=O)n1C1CCCCC1
1.7% (inactive)	COc1ccc(N2CCN(c3cc(=O)n(C4CCCCC4)c(=O)[nH]3)CC2)cc1
2% (inactive)	N#CCn1c(N2CCN(c3cccc(C(F)(F)F)c3)CC2)cc(=O)n(C2CCCCC2)c1=O
45%	O=c1cc(N2CCN(c3cccc(Cl)n3)CC2)[nH]c(=O)n1C1CCCCC1
16% (inactive)	O=c1cc(N2CCN(c3ccccc3Cl)CC2)[nH]c(=O)n1C1CCCCC1
3.3% (inactive)	O=c1cc(N2CCN(c3ccc(F)cc3F)CC2)[nH]c(=O)n1C1CCCCC1
20% (inactive)	O=c1cc(N2CCN(c3cc(Cl)cc(Cl)c3)CC2)[nH]c(=O)n1C1CCCCC1
45.7%	O=c1cc(N2CCN(c3cccc(C(F)(F)F)c3)CC2)[nH]c(=O)n1C1CCCCC1
36.7%	O=c1cc(N2CCN(c3cccc(F)c3)CC2)[nH]c(=O)n1C1CCCCC1
16.3% (inactive)	Cc1ccc(Cl)cc1N1CCN(c2cc(=O)n(C3CCCCC3)c(=O)[nH]2)CC1
16% (inactive)	O=c1cc(N2CCN(c3ccccc3C(F)(F)F)CC2)[nH]c(=O)n1C1CCCCC1
20.3% (inactive)	O=c1cc(N2CCN(c3cc(C(F)(F)F)ccn3)CC2)[nH]c(=O)n1C1CCCCC1
30.3%	O=c1cc(N2CCN(Cc3ccc(Cl)cc3)CC2)[nH]c(=O)n1C1CCCCC1
